Source: PubChem BioAssay (several laboratories)
CHOP inhibitor = CHOP inhibition in unfolded protein response | 220,000 compounds, 3.8% hits | inhibition, % at 10 µM | CHO-K1 CHOP-promoter luciferase, tunicamycin-induced, 15-18 h;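 active means compounds that reduced the stress-induced luciferase reporter signal by more than about 70% of percent inhibition, limit read from the data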
Jurkat NFkB inh = inhibitors of the PMA/ionomycin-induced NF-kB reporter in Jurkat cells; 330,000 compounds, 0.53% hits; PMA/ionomycin-induced NF-kB luciferase reporter, luminescence; inhibition, % at 4 µM; AID 435003; in the data active means inhibition above about 50%
697 NFkB inh = inhibitors of the PMA/ionomycin-induced NF-kB reporter in 697 B cells | 697 B-cell NF-kB luciferase reporter, 16 h | inhibition, % at 4 µM | 330,000 compounds, 0.33% hits | AID 435022; in the data active means inhibition above about 35%
CHOP UPR activ = apoptotic UPR (CHOP) activation; CHO-CHOP luciferase reporter, luminescence; percent of tunicamycin response over DMSO baseline; activation, % at 10 µM; 330,000 compounds, 0.34% hits;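 active means at 10 µM dose, activation of 40% or more, normalized to positive control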
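System: CHO CHOP reporter cells. Amount: 500 cells per well. Buffer or medium: F12 medium, 10% FBS. Compound dosing: one dose, 10 µM in 0.5% DMSO. Incubation: 6 h compound exposure at 37 °C after overnight seeding. Technique: Steady-Glo luciferase luminescence. Benchmarks: tunicamycin and DMSO controls.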
XBP1 UPR activ = activators of adaptive arm of unfolded protein response (XBP1); CHO-XBP1 luciferase reporter, IRE1-XBP1 UPR activation, luminescence; percent of tunicamycin response, DMSO as zero; activation, % at 20 µM; 330,000 compounds, 0.33% hits; AID 463104;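 active means versus positive control, 20 µM dose yields 30% or more activation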
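Test system: CHO-XBP1 luciferase reporter cells | Buffer or medium: Serum-containing F12 medium, 10% FBS | Schedule: 6 h compound exposure at 37 °C, 5% CO2 | Detection: Steady-Glo luciferase glow luminescence, 10 min after reagent addition | Read-out basis: Activation, % of tunicamycin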
Jurkat NFkB conf = lowers PMA/ionomycin-induced NF-kB signal in Jurkat cells. 2,700 compounds, 27% hits. inhibition, % at 4 µM. shares compounds with Jurkat NFkB inh. Jurkat NF-kB luciferase, 16 h;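 active means inhibition reaching about 45% at 4 µM in either replicate, limit read from the data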
Hits are given with their value; i = inactive; nt = no result given. Many of the other results were omitted from the sample, so hits are more common in it than they were.

SMILES	CHOP inhibitor	Jurkat NFkB inh	697 NFkB inh	CHOP UPR activ	XBP1 UPR activ	Jurkat NFkB conf
COc1cccc(N2CCN(C(=O)c3ccc(CS(=O)c4ccc(Cl)cc4)o3)CC2)c1 (centres undefined)	nt	51	i	i	i	i
CCc1nnc(NC(=O)Cn2c(=O)oc3ccccc32)s1	i	i	i	i	i	nt
CCOc1ccc(CCNC(=O)CSc2ncn[nH]2)cc1OCC	nt	i	i	i	i	nt
CC(=O)Nc1ccc(C(=O)OCc2ccc(Cl)c(Cl)c2)cc1	i	i	i	i	i	nt
O=c1[nH]c(-c2ccccn2)cc2ccccc12	i	62	i	i	i	i
COc1ccc2[nH]c(=O)c(CN(Cc3cccs3)S(=O)(=O)c3c(C)ccc4nsnc34)cc2c1	i	57	i	i	i	i
COc1ccc2nc(NC(=O)c3cc(C)oc3C)sc2c1	i	i	i	i	i	nt
COc1c2occc2c(OC)c2c(=O)cc(C(F)(F)F)oc12	i	i	i	i	i	nt
O=C1CC(c2cc(Br)ccc2F)c2cc3c(cc2N1)CCC3 (centres undefined)	i	73	i	i	i	48
Cc1cc(C(=O)CN2C(=O)c3ccccc3S2(=O)=O)c(C)n1-c1ccccc1	i	66	i	i	i	i
COc1ccccc1N=C(C)C1=C(O)CC(c2ccccc2)CC1=O (centres undefined)	i	69	i	i	i	i
CCN(CC)c1ccc(/C=N/NC(=O)c2cccc(S(=O)(=O)Nc3ccccc3OC)c2)c(O)c1	i	59	i	i	i	55
COc1cccc(NC(=O)COC(=O)C2CCCCC2)c1	nt	i	i	i	i	i
CC[n+]1c(/C=C/c2ccc(OC)c(OC)c2)ccc2ccccc21	nt	i	i	i	i	i
CCOC(=O)/C=C/c1ccc2oc3ccccc3c(=O)c2c1	nt	i	i	i	i	i
CC1CCCN(C(=O)c2cc(S(=O)(=O)N3CCCCC3)c[nH]2)C1 (centres undefined)	nt	i	i	i	i	nt
COc1cccc(-c2nn(-c3ccc(C)cc3)cc2C(=O)N2CCN(C3CCS(=O)(=O)C3)CC2)c1 (centres undefined)	nt	i	i	i	i	nt
Cc1cc(=O)[nH]c(N/N=C/c2c(C)nn(-c3ccccc3)c2Cl)n1	i	i	i	i	i	nt
O=C(NCc1ccccn1)c1cn(-c2ccccc2)nc1-c1ccc(Cl)cc1	i	nt	nt	nt	nt	nt
CCOc1ccccc1N1CCN(C(=O)c2cc[n+]([O-])cc2)CC1	i	i	i	i	i	nt
O=C1CC(c2ccccc2)Sc2nc3ccccc3n21 (centres undefined)	i	i	i	i	i	nt
CCCCOc1ccc(C(=O)NCC(=O)NC2CCCCC2)cc1	nt	i	i	i	i	nt
CCOC(=O)c1[nH]c(C)c(C(=O)OCC)c1C	i	i	i	i	i	nt
COc1ccc(/C=C/C(=O)c2cc(F)ccc2OC(=O)c2ccccc2)cc1OC	nt	58	i	i	i	61
CCc1cc(=O)n2[nH]c(-c3ccccc3)c(-c3ccccc3)c2n1	nt	i	i	i	i	nt
SMILES	CHOP inhibitor	Jurkat NFkB inh	697 NFkB inh	CHOP UPR activ	XBP1 UPR activ	Jurkat NFkB conf
CC(C)(C)C1CCC(OC(=O)c2cncc(Br)c2)CC1 (centres undefined)	i	i	i	i	i	nt
Cc1cc(C)c(C)c(S(=O)(=O)NCc2ccc(C(=O)N3CCOCC3)cc2)c1C	nt	i	i	i	i	nt
CCOc1ccc(N/C(N)=N/c2nc(CSc3nnc(C)s3)cc(=O)[nH]2)cc1	i	74	i	i	i	50
CC(=O)n1cc(N(C(=O)CCl)c2ccc(C)cc2)c2ccccc21	i	76	i	i	i	i
Cn1c(=O)c2c(nc(SCCCO)n2Cc2ccccc2Cl)n(C)c1=O	i	i	i	i	i	nt
Cc1sc2ncnc(NC3CCN(Cc4ccccc4)CC3)c2c1C	i	53	i	i	i	i
CC(C)(CO)NC(=O)C(Cc1ccccc1)N1C(=O)c2ccccc2C1=O (centres undefined)	nt	i	i	i	i	nt
COc1ccccc1/C(C)=N/Oc1cc(N)cc([N+](=O)[O-])c1	nt	i	i	i	i	nt
CC(=O)c1ccc2c(c1)C1C=CCC1C(c1cc3c(cc1Br)OCO3)N2 (centres undefined)	nt	80	i	i	i	i
CN(Cc1nc2ccccc2c(=O)[nH]1)C(=O)c1cccc(S(=O)(=O)N2CCc3ccccc32)c1	nt	59	i	i	i	i
Fc1ccc(N2CCN(c3nc(-c4ccco4)cc(C(F)(F)F)n3)CC2)cc1	i	i	i	i	i	nt
CCN(CC(=O)Nc1ccc(OC)cc1)C(=O)Cc1ccc(OC)c(S(=O)(=O)N2CCOCC2)c1	nt	i	i	i	i	nt
CCN(CC)c1ccc(/C=N/NC(=O)c2nnn(-c3nonc3N)c2C(C)C)c(O)c1	nt	63	i	i	i	50
COc1cccc(C(=O)Nc2ccc3c(C)cc(=O)oc3c2)c1	nt	i	i	i	i	i
CCN(CC)C(=O)CSc1nc2c(sc(=S)n2-c2ccccc2)c(=O)n1-c1ccc(OC)c(OC)c1	nt	i	i	i	i	nt
CCCCn1c2c(c(=N)c3c1CCC3)CCC2	nt	58	i	i	i	48
COC(=O)CSc1nc2ccc(C)cc2cc1C#N	i	i	i	i	i	i
c1ccc(-c2cc(-c3ccccc3)on2)cc1	i	i	i	i	i	i
COc1ccc([C@H]2CC(=O)C=C(c3ccc4cc[nH]c4c3)C2)cc1	nt	i	i	i	i	nt
COc1ccc(CCn2c(Br)nc3c2c(=O)[nH]c(=O)n3C)cc1	i	57	i	i	i	i
CC1(C)Cc2nc3sc4c(=O)n(CC(=O)NCc5ccco5)cnc4c3cc2CO1	i	50	i	i	i	i
Cc1cccc(NC(=O)c2cc3ccccc3oc2=O)c1	nt	i	i	i	i	i
COc1ccc(Cl)cc1NC(=O)c1cccc(-n2cnnn2)c1	nt	i	i	i	i	nt
CC(NC(=O)c1ccnc(C(C)(C)C)c1)c1ccccc1 (centres undefined)	i	i	i	i	i	nt
CCN(CC)c1ccc(/C=N/N=C(N)N)c(O)c1	i	77	i	i	i	i
O=C(O)CCC(=O)N1CCCC1C(=O)O (centres undefined)	i	nt	nt	nt	nt	nt
O=C(c1ccc(CS(=O)Cc2ccc(Cl)cc2)o1)N1CCN(c2cccc(Cl)c2)CC1 (centres undefined)	nt	i	i	i	i	nt
